This passage reports inhibition and IC50 results from ChEMBL document CHEMBL4049456, “Identification of 4-(Aminomethyl)-6-(trifluoromethyl)-2-(phenoxy)pyridine Derivatives as Potent, Selective, and Orally Efficacious Inhibitors of the Copper-Dependent Amine Oxidase, Lysyl Oxidase-Like 2 (LOXL2)” (J Med Chem, 2017).

Structures are written as SMILES. Where only a bound is given, the exact number is not on record here.

The target in series [1] is T1, Diamine oxidase [copper-containing] (Homo sapiens) (UniProt P19801).
T1 sequence (whole entry): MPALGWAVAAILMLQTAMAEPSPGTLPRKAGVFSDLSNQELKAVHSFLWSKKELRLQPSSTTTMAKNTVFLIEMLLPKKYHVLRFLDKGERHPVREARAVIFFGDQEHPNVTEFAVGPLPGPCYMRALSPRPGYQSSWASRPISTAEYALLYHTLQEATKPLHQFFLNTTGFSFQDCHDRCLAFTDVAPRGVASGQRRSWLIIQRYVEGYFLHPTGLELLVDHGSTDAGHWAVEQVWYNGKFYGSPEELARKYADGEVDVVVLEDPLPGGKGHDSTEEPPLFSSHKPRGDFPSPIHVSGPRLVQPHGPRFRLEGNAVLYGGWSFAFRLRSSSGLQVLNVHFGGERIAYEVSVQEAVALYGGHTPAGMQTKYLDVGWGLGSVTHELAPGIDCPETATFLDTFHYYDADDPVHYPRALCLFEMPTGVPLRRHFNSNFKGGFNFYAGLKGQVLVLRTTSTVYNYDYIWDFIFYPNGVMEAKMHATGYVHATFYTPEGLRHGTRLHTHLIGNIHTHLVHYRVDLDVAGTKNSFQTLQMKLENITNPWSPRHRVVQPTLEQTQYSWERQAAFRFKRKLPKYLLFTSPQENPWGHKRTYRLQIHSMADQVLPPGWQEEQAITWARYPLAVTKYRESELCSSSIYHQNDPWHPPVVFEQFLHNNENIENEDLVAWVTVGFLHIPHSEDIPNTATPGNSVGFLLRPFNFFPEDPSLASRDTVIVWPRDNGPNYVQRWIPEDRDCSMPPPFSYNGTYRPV
The series can be described thus: Inhibition of recombinant human DAO assessed as reduction of H2O2 production from oxidative deamination of DAP at 10 uM preincubated for 2 hrs followed by substrate addition measured every 2 mins for 1 hr by amplex red reagent-based fluorescence assay. Summed up:
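Purified recombinant human DAO was preincubated with compound for 2 h and DAP used as substrate. Percent inhibition was calculated against vehicle and enzyme-free controls.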

The next series has as its target T2, Lysyl oxidase homolog 3 (Homo sapiens, UniProt P58215).
T2 sequence (P58215 whole entry): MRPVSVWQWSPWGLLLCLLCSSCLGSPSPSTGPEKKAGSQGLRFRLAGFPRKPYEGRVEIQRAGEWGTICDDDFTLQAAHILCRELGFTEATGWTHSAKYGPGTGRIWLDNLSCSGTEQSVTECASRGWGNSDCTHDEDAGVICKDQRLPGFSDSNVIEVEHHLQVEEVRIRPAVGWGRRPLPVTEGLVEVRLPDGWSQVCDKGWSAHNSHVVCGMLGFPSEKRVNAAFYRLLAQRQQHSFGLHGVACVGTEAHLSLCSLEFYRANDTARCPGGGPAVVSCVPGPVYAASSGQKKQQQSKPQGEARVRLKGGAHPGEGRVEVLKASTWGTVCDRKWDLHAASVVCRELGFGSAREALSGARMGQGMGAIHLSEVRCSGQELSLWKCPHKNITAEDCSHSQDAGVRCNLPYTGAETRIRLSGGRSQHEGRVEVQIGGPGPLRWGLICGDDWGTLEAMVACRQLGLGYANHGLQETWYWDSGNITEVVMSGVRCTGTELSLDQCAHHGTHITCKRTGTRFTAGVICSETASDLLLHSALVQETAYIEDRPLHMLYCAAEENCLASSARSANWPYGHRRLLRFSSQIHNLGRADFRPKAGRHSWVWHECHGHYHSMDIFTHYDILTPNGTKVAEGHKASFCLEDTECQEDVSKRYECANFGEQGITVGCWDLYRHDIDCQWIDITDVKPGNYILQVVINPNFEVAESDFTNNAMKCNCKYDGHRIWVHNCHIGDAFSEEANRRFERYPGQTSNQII
The series can be described thus: Inhibition of recombinant human LOXL3 assessed as reduction of H2O2 production from oxidative deamination of DAP preincubated for 2 hrs followed by substrate addition measured every 2 mins for 1 hr by amplex red reagent-based fluorescence assay. In short, it runs like this:
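Purified recombinant human LOXL3 was preincubated with compound for 2 h, then H2O2 produced from DAP deamination was measured.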

The target of the next series is T3, MAO-A (Homo sapiens, UniProt P21397).
T3 sequence (P21397 whole entry): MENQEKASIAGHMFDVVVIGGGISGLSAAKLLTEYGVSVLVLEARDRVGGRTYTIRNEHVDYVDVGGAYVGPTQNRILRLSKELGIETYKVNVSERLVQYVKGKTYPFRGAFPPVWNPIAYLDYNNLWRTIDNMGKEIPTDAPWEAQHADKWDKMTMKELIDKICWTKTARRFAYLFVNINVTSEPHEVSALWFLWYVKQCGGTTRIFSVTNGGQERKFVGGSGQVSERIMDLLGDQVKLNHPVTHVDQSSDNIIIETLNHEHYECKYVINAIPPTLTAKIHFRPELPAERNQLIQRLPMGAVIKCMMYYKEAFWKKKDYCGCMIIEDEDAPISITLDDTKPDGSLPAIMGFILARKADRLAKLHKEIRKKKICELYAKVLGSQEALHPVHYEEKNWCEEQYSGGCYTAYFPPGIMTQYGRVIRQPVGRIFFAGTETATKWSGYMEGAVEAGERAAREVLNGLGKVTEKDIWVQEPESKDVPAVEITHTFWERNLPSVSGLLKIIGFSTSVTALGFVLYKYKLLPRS
Description: Inhibition of recombinant human MAO-A assessed as reduction of H2O2 production from oxidative deamination of tyramine at 10 uM preincubated for 2 hrs followed by substrate addition. The conditions noted are these: probe tyramine. In short, it runs like this: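 Purified recombinant human MAO-A (tyramine substrate) or MAO-B (benzylamine substrate) was preincubated with compound for 2 h. Percent inhibition was calculated against vehicle and enzyme-free controls.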

With `Cl.NCc1cc(Oc2cccc(C(=O)N3C[C@@H](O)[C@H](F)C3)c2)nc(C(F)(F)F)c1` (racemic), the inhibition in series [1] is less than 10%. Further, the IC50 on Lysyl oxidase homolog 3 came out at 1380 nM. Moreover, the inhibition at 2 h, 10 µM on MAO-A was less than 10%.

One may read the inhibition as the share of the control response that was lost under treatment. As usually defined, the IC50 is the concentration at which inhibition is half-maximal.
